Blank lines part the entries; values can stand above or below the compound they belong to.
Legend:
[1] = Plasma metabolite profiles; assay type: in vivo, male CD‐1 mice; conditions: for Highest plasma concentration: at 30 min after dosing; for AUC0‐48 h of radiolabeled component in plasma (% AUC of total RA): pool of 2 mice
[2] = Excretion and mass balance; assay type: in vivo, male CD‐1 mice
[3] = Metabolite profiles in selected tissues 1 h p.d.; assay type: in vivo, male CD‐1 mice; conditions: single iv 1 mg/kg, text: % of total radioactivity in the tissue
[4] = Blood/plasma pharmacokinetics of total radiolabeled components; assay type: in vivo, male CD‐1 mice; conditions: dried blood and plasma; i.v. 1 mg/kg
Method in brief: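 Male albino CD-1 mice (30-36 g, 8-10 weeks) got one i.v. saphenous bolus of 1 mg/kg tritiated test nucleoside in 0.9% NaCl (2 mL/kg, 53-67 MBq/kg) under light isoflurane. EDTA blood was drawn at 0.083-48 h, two samples per mouse, n = 1 per time point. Plasma was spun 3000 g, 10 min, 4°C. Aliquots were dried at 37°C to remove tritiated water, then counted by LSC. Noncompartmental PK was used.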

[5] = Quantitative whole-body autoradiography; assay type: in vivo, male CD‐1 mice
Method in brief: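 The same single 1 mg/kg i.v. tritium-label dose was given to male CD-1 mice. At 0.167, 1, 2, 24 and 48 h, mice were killed under deep isoflurane and frozen in hexane/dry ice at −70°C. 40 µm whole-body sections were exposed to imaging plates for 2 weeks at room temperature and scanned at 50 µm. Densitometry used blood calibrators. Tissue:blood Cmax/AUClast ratios were derived, AUC by linear trapezoidal rule.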

[6] = Tolerability of the single intravenous administration; assay type: in vivo; conditions: mice
[7] = male, CD-1, mouse, plasma, iv, 1 mg/kg
[8] = 0–48 h, single iv 1 mg/kg, average of n = 2
[9] = single iv 1 mg/kg, average of n = 2
[10] = single iv 1 mg/kg, average of n = 2, 1 mg/kg

Highest plasma concentration [1]: 0.1 µmol/L
AUC [1, 7]: 1.34 µM·h
concentration at 0.083 h [1, 7]: 14.2 nM
concentration at 0.5 h [1, 7]: 144 nM
concentration at 1 h [1, 7]: 109 nM
concentration at 2 h [1, 7]: 87.5 nM
concentration at 4 h [1, 7]: 63.5 nM
concentration at 8 h [1, 7]: 36.8 nM
concentration at 24 h [1, 7]: 14.5 nM
concentration at 48 h [1, 7]: 17.5 nM
AUC0‐48 h of radiolabeled component in plasma (% AUC of total RA) ([1]; single iv 1 mg/kg): 23.6 % AUC of total RA
Amount of radiolabeled component, total excretion (urine + feces) [2, 8]: 4.03 % of RA dose
Amount of radiolabeled component in feces (0–48) [2, 9]: 0.418 % of RA dose
Amount of radiolabeled component in heart [3]: 46.6%
Amount of radiolabeled component in kidney [3]: 89.4%
Amount of radiolabeled component in liver [3]: 28.8%
Amount of radiolabeled component in lung [3]: 83.4%
Amount of radiolabeled component in salivary gland [3]: 90.9%
Amount of radiolabeled component in spleen [3]: 57.9%
SMILES: O=c1cc[nH]c(=O)[nH]1 [Metabolite M3, uracil]

AUC [1, 7]: 0.461 µM·h
concentration at 0.5 h [1, 7]: 38.9 nM
concentration at 1 h [1, 7]: 33.3 nM
concentration at 2 h [1, 7]: 7.1 nM
concentration at 4 h [1, 7]: 22.6 nM
concentration at 8 h [1, 7]: 11.1 nM
concentration at 24 h [1, 7]: 5.7 nM
concentration at 48 h [1, 7]: 9.6 nM
AUC0‐48 h of radiolabeled component in plasma (% AUC of total RA) ([1]; single iv 1 mg/kg): 8.11 % AUC of total RA
Amount of radiolabeled component, total excretion (urine + feces) [2, 8]: 0.0771 % of RA dose
Amount of radiolabeled component in urine (0–48 h) [2, 10]: 0.0771 % of RA dose
Amount of radiolabeled component in heart [3]: 6.81%
Amount of radiolabeled component in liver [3]: 17.8%
Amount of radiolabeled component in lung [3]: 2.41%
Amount of radiolabeled component in spleen [3]: 3.62%
SMILES: Nc1cc[nH]c(=O)n1 [Metabolite M2, cytosine]

Highest plasma concentration [1]: 0.2 µmol/L
AUC [1, 7]: 1.87 µM·h
concentration at 0.083 h [1, 7]: 5.1 nM
concentration at 0.5 h [1, 7]: 170 nM
concentration at 1 h [1, 7]: 108 nM
concentration at 2 h [1, 7]: 130 nM
concentration at 4 h [1, 7]: 104 nM
concentration at 8 h [1, 7]: 43.4 nM
concentration at 24 h [1, 7]: 26.9 nM
concentration at 48 h [1, 7]: 18.8 nM
AUC0‐48 h of radiolabeled component in plasma (% AUC of total RA) ([1]; single iv 1 mg/kg): 32.8 % AUC of total RA
Amount of radiolabeled component, total excretion (urine + feces) [2, 8]: 0.156 % of RA dose
Amount of radiolabeled component in heart [3]: 28.4%
Amount of radiolabeled component in kidney [3]: 10.6%
Amount of radiolabeled component in liver [3]: 47.6%
Amount of radiolabeled component in lung [3]: 2.31%
Amount of radiolabeled component in salivary gland [3]: 6.88%
Amount of radiolabeled component in spleen [3]: 32.9%
SMILES: O=c1ccn([C@@H]2O[C@H](CO)[C@@H](O)[C@H]2O)c(=O)[nH]1 [Metabolite M1, uridine]

AUC [1, 7]: 0.0639 µM·h
concentration at 0.5 h [1, 7]: 44 nM
concentration at 2 h [1, 7]: 8.6 nM
concentration at 4 h [1, 7]: 10.3 nM
concentration at 48 h [1, 7]: 0 nM
AUC0‐48 h of radiolabeled component in plasma (% AUC of total RA) ([1]; single iv 1 mg/kg, 1 mg/kg): 1.12 % AUC of total RA
Amount of radiolabeled component, total excretion (urine + feces) [2, 8]: 1.94 % of RA dose
Amount of radiolabeled component in feces (0–48) [2, 9]: 0.102 % of RA dose
SMILES: Nc1ccn([C@@H]2O[C@H](CO)[C@@H](O)[C@H]2O)c(=O)n1 [Metabolite M5, cytidine]

SMILES: CO[C@@H]1[C@H](O)[C@@H](CO)O[C@H]1n1ccc(=O)[nH]c1=O [2′O‐methyluridine, 2′‐O‐methyluridine]
Tlast of total radiolabeled components [4]: 48 h
Total detected radiolabeled components, concentration in dried plasma ([1]; 0.083 h postdose, single iv 1 mg/kg): 0.446 µmol/L
Total detected radiolabeled components, concentration in dried plasma ([1]; 0.5 h postdose, single iv 1 mg/kg): 0.617 µmol/L
Total detected radiolabeled components, concentration in dried plasma ([1]; 1 h postdose, single iv 1 mg/kg): 0.343 µmol/L
Total detected radiolabeled components, concentration in dried plasma ([1]; 2 h postdose, single iv 1 mg/kg): 0.270 µmol/L
Total detected radiolabeled components, concentration in dried plasma ([1]; 4 h postdose, single iv 1 mg/kg): 0.241 µmol/L
Total detected radiolabeled components, concentration in dried plasma ([1]; 8 h postdose, single iv 1 mg/kg): 0.134 µmol/L
Total detected radiolabeled components, concentration in dried plasma ([1]; 24 h postdose, single iv 1 mg/kg): 0.080 µmol/L
Total detected radiolabeled components, concentration in dried plasma ([1]; 48 h postdose, single iv 1 mg/kg): 0.0781 µmol/L
Time up to which detectable in plasma ([1]; after i.v. dosing 1 mg/kg, LC‐MS‐RA): up to 24 h
AUC0‐48h ratio of total radioactivity over parent compound ([1]; dried plasma): about 17
clearance ([1]; male, CD-1, mouse, plasma, intravenous, 1 mg/kg): 157 mL/min/kg
AUC [1, 7]: 0.335 µM·h
Cmax [1, 7]: 402 nM
concentration at 0.083 h [1, 7]: 402 nM
concentration at 0.5 h [1, 7]: 119 nM
concentration at 1 h [1, 7]: 22.3 nM
concentration at 2 h [1, 7]: 6 nM
concentration at 4 h [1, 7]: 6.3 nM
concentration at 8 h [1, 7]: 3.6 nM
concentration at 48 h [1, 7]: 6.7 nM
Total detected radiolabeled components, plasma AUC0‐48 h ([1]; single iv 1 mg/kg): 5.69 µM·h
Total detected radiolabeled components, plasma AUC0‐48 h (% AUC of total RA) ([1]; single iv 1 mg/kg): 100 % AUC of total RA
AUC0‐48 h of radiolabeled component in plasma (% AUC of total RA) ([1]; single iv 1 mg/kg): 5.89 % AUC of total RA
Time up to which total radiolabeled components detectable in the brain ([5]; QWBA): up to 48 h
Cmax tissue over blood ratio ([5]; other matrices): smaller than 2
Share of matrices with AUClast greater than that of blood ([5]; total radiolabeled components): more than 90%
Total detected radioactivity, total excretion (urine + feces) ([2]; 0–48 h, single iv 1 mg/kg): 48.3 % of RA dose
Amount of radiolabeled component, total excretion (urine + feces) [2, 8]: 31.7 % of RA dose
Overall recovery of radioactivity (mass balance) ([2]; 48 h, urine, feces, carcass and tritiated water): 102.3%
Radioactivity in carcass 48 h ([2]; 48 h p.d., single iv 1 mg/kg): 38.6 % of RA dose
Radioactivity in cage wash (0–48) ([2]; single iv 1 mg/kg): 6.81 % of RA dose
Amount of radiolabeled component in urine (0–48 h) [2, 9]: 31.2 % of RA dose
Total detected radioactivity in feces (0–48) [2, 9]: 2.34 % of RA dose
Total detected radioactivity in urine (0–48 h), without cage wash [2, 9]: 45.9 % of RA dose
Amount of radiolabeled component in feces (0–48) [2, 10]: 0.489 % of RA dose
Tolerability [6]: well tolerated

From article PMC4777266 (Pharmacology Research & Perspectives, 2016)
